Assay results published in ChEMBL document CHEMBL1140331, “Iterative approach to the discovery of novel degarelix analogues: substitutions at positions 3, 7, and 8. Part II” (J Med Chem, 2005).
*1 amine or outer side, *2 acyl side, *3 side chain or, on linkers, in order; H or OH if unused. Where a SMILES comes first, the peptide text is derived from it. [ ]: non-standard residue; d: D form. The star is where a group is joined. Phe(4-NH(5-NH2triazol-3-yl)) = Nc1nc(Nc2ccc(C[C@H](N)C(=O)O)cc2)n[nH]1; X1 = Nc1nc(Nc2ccc(C[C@@H](N[*:1])C(=O)[*:2])cc2)n[nH]1; dPhe(4-NHCONH2) = NC(=O)Nc1ccc(C[C@@H](N)C(=O)O)cc1; Dihydroorotyl(S) = O=C1C[C@@H](C(=O)*)NC(=O)N1; dPhe(4-Cl) = N[C@H](Cc1ccc(Cl)cc1)C(=O)O; Phe(4-NH2) = Nc1ccc(C[C@H](N)C(=O)O)cc1; d2Nal = N[C@H](Cc1ccc2ccccc2c1)C(=O)O; Lys(iPr) = CC(C)NCCCC[C@H](N)C(=O)O; d3Pal = N[C@H](Cc1cccnc1)C(=O)O

Target: T1, Gonadotropin-releasing hormone receptor (Homo sapiens, UniProt P30968)
T1 sequence (P30968 whole entry): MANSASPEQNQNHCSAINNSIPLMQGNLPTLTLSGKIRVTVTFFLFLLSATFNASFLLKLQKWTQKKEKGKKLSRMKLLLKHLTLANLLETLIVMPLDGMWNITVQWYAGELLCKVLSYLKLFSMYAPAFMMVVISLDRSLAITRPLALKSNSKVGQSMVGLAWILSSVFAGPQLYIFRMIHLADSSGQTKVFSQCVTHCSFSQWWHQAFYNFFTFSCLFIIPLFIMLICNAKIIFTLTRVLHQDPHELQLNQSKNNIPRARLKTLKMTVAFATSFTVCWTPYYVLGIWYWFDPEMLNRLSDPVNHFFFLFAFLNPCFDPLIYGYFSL
Assay: Antagonism of GnRH response in HEK293 cells expressing human GnRH receptor
Type: functional, cell-based
How it was run: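 HEK293 cells stably carrying cloned human GnRH receptor and luciferase reporter under LH α-subunit promoter; cultured in phenol red-free DMEM, 10% FBS, G418 0.4 mg/mL; plated 5×10^4 cells/well, overnight 37 °C. Compound (11 half-log concentrations, duplicate, 1% DMSO) preincubated 10 min, then GnRH 1 nM final, ≥5 h; luminescence read; % of control cps (blank-subtracted) gives IC50.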

| IC50 | IC50 (hek293) | Compound |
| --- | --- | --- |
| 2.71 nM |  | CC(=O)N[C@H](Cc1ccc2ccccc2c1)C(=O)N[C@H](Cc1ccc(Cl)cc1)C(=O)N[C@H](CNCc1ccccn1)C(=O)N[C@@H](CO)C(=O)N[C@@H](Cc1ccc(NC(=O)[C@@H]2CC(=O)NC(=O)N2)cc1)C(=O)N[C@H](Cc1ccc(NC(N)=O)cc1)C(=O)N[C@@H](CC(C)C)C(=O)N[C@@H](CCCCNC(C)C)C(=O)N1CCC[C@H]1C(=O)N[C@H](C)C(N)=O |
| 2.11 nM |  | C#CC[C@H](NC(=O)[C@@H](Cc1ccc(NC(N)=O)cc1)NC(=O)[C@H](Cc1ccc(NC(=O)[C@@H]2CC(=O)NC(=O)N2)cc1)NC(=O)[C@H](CO)NC(=O)[C@@H](Cc1cccnc1)NC(=O)[C@@H](Cc1ccc(Cl)cc1)NC(=O)[C@@H](Cc1ccc2ccccc2c1)NC(C)=O)C(=O)N[C@@H](CCCCNC(C)C)C(=O)N1CCC[C@H]1C(=O)N[C@H](C)C(N)=O |
| 1.85 nM |  | CC(=O)N[C@H](Cc1ccc2ccccc2c1)C(=O)N[C@H](Cc1ccc(Cl)cc1)C(=O)N[C@H](Cc1cccnc1)C(=O)N[C@@H](CO)C(=O)N[C@@H](Cc1ccc(NC(=O)[C@@H]2CC(=O)NC(=O)N2)cc1)C(=O)N(C)[C@H](Cc1ccc(NC(N)=O)cc1)C(=O)N[C@@H](CC(C)C)C(=O)N[C@@H](CCCCNC(C)C)C(=O)N1CCC[C@H]1C(=O)N[C@H](C)C(N)=O |
|  | 1.77 nM | CC(=O)N[C@H](Cc1ccc2ccccc2c1)C(=O)N[C@H](Cc1ccc(Cl)cc1)C(=O)N[C@@H](Cc1cccnc1)C(=O)N[C@@H](CO)C(=O)N[C@@H](Cc1ccc(NC(=O)[C@@H]2CC(=O)NC(=O)N2)cc1)C(=O)N[C@@H](Cc1ccc(NC(N)=O)cc1)C(=O)N[C@@H](CC(C)C)C(=O)N[C@@H](CCNC(C(=O)O)C1CCCCC1)C(=O)N1CCC[C@H]1C(=O)N[C@H](C)C(N)=O (some centres not stated) |
| 52.2 nM |  | CC(=O)N[C@H](Cc1ccc2ccccc2c1)C(=O)N[C@H](Cc1ccc(Cl)cc1)C(=O)N[C@H](Cc1cccnc1)C(=O)N[C@@H](CO)C(=O)N[C@@H](Cc1ccc(NC(=O)[C@@H]2CC(=O)NC(=O)N2)cc1)C(=O)N[C@H](Cc1ccc(NC(N)=O)cc1)C(=O)N[C@@H](CC(C)C)C(=O)N(C)[C@@H](CCCCNC(C)C)C(=O)N1CCC[C@H]1C(=O)N[C@H](C)C(N)=O |
| 2.85 nM |  | CC(=O)N[C@H](Cc1ccc2ccccc2c1)C(=O)N[C@H](Cc1ccc(Cl)cc1)C(=O)N[C@H](Cc1cccnc1)C(=O)N[C@@H](CO)C(=O)N[C@@H](Cc1ccc(NC(=O)[C@@H]2CC(=O)NC(=O)N2)cc1)C(=O)N[C@H](Cc1ccc(NC(N)=O)cc1)C(=O)N[C@@H](Cc1ccc(O)cc1)C(=O)N[C@@H](CCCCNC(C)C)C(=O)N1CCC[C@H]1C(=O)N[C@H](C)C(N)=O |
| 9.18 nM |  | CC(=O)N[C@H](Cc1ccc2ccccc2c1)C(=O)N[C@H](Cc1ccc(Cl)cc1)C(=O)N[C@H](Cc1cccnc1)C(=O)N[C@@H](CO)C(=O)N[C@@H](Cc1ccc(NC(=O)[C@@H]2CC(=O)NC(=O)N2)cc1)C(=O)N[C@H](Cc1ccc(NC(N)=O)cc1)C(=O)N[C@@H](CC(N)=O)C(=O)N[C@@H](CCCCNC(C)C)C(=O)N1CCC[C@H]1C(=O)N[C@H](C)C(N)=O |
|  | 3.79 nM | CC(=O)N[C@H](Cc1ccc2ccccc2c1)C(=O)N[C@H](Cc1ccc(Cl)cc1)C(=O)N[C@H](CCNCc1ccccn1)C(=O)N[C@@H](CO)C(=O)N[C@@H](Cc1ccc(NC(=O)[C@@H]2CC(=O)NC(=O)N2)cc1)C(=O)N[C@H](Cc1ccc(NC(N)=O)cc1)C(=O)N[C@@H](CC(C)C)C(=O)N[C@@H](CCCCNC(C)C)C(=O)N1CCC[C@H]1C(=O)N[C@H](C)C(N)=O |
| 1.47 nM |  | CC(=O)N[C@H](Cc1ccc2ccccc2c1)C(=O)N[C@H](Cc1ccc(Cl)cc1)C(=O)N[C@H](Cc1cccnc1)C(=O)N[C@@H](CO)C(=O)N[C@@H](Cc1ccc(NC(=O)[C@@H]2CC(=O)NC(=O)N2)cc1)C(=O)N[C@H](Cc1ccc(NC(N)=O)cc1)C(=O)N(C)[C@@H](CC(C)C)C(=O)N[C@@H](CCCCNC(C)C)C(=O)N1CCC[C@H]1C(=O)N[C@H](C)C(N)=O |
| 1.72 nM |  | CC(=O)N[C@H](Cc1ccc2ccccc2c1)C(=O)N[C@H](Cc1ccc(Cl)cc1)C(=O)N[C@H](Cc1cccnc1)C(=O)N[C@@H](CO)C(=O)N[C@@H](Cc1ccc(NC(=O)[C@@H]2CC(=O)NC(=O)N2)cc1)C(=O)N[C@H](Cc1ccc(NC(N)=O)cc1)C(=O)N[C@@H](CC(C)C)C(=O)N[C@@H](CCCNC(C)C)C(=O)N1CCC[C@H]1C(=O)N[C@H](C)C(N)=O |
|  | 1.77 nM | CC(=O)N[C@H](Cc1ccc2ccccc2c1)C(=O)N[C@H](Cc1ccc(Cl)cc1)C(=O)N[C@@H](Cc1cccnc1)C(=O)N[C@@H](CO)C(=O)N[C@@H](Cc1ccc(NC(=O)[C@@H]2CC(=O)NC(=O)N2)cc1)C(=O)N[C@@H](Cc1ccc(NC(N)=O)cc1)C(=O)N[C@@H](CC(C)C)C(=O)N[C@@H](CCCNC(=O)[C@H]1CC(=O)NC(=O)N1)C(=O)N1CCC[C@H]1C(=O)N[C@H](C)C(N)=O |
| 1.5 nM |  | CC(=O)N[C@H](Cc1ccc2ccccc2c1)C(=O)N[C@H](Cc1ccc(Cl)cc1)C(=O)N[C@H](Cc1cccnc1)C(=O)N[C@@H](CO)C(=O)N[C@@H](Cc1ccc(NC(=O)[C@@H]2CC(=O)NC(=O)N2)cc1)C(=O)N[C@H](Cc1ccc(NC(N)=O)cc1)C(=O)N[C@@H](CC(C)C)C(=O)N[C@@H](CCCCNC1CCCCC1)C(=O)N1CCC[C@H]1C(=O)N[C@H](C)C(N)=O |
| 48.9 nM |  | CC(=O)N[C@H](Cc1ccc2ccccc2c1)C(=O)N[C@H](Cc1ccc(Cl)cc1)C(=O)N[C@H](Cc1cccnc1)C(=O)N[C@@H](CO)C(=O)N[C@@H](Cc1ccc(NC(=O)[C@@H]2CC(=O)NC(=O)N2)cc1)C(=O)N[C@H](Cc1ccc(NC(N)=O)cc1)C(=O)N[C@@H](CC(=O)N(C)C)C(=O)N[C@@H](CCCCNC(C)C)C(=O)N1CCC[C@H]1C(=O)N[C@H](C)C(N)=O |
| 10.6 nM |  | CC(=O)N[C@H](Cc1ccc2ccccc2c1)C(=O)N[C@H](Cc1ccc(Cl)cc1)C(=O)N[C@H](Cc1cccnc1)C(=O)N[C@@H](CO)C(=O)N[C@@H](Cc1ccc(NC(=O)[C@@H]2CC(=O)NC(=O)N2)cc1)C(=O)N[C@H](Cc1ccc(NC(N)=O)cc1)C(=O)N[C@@H](Cc1c[nH]cn1)C(=O)N[C@@H](CCCCNC(C)C)C(=O)N1CCC[C@H]1C(=O)N[C@H](C)C(N)=O |
| 178 nM |  | CC(=O)N[C@H](Cc1ccc2ccccc2c1)C(=O)N[C@H](Cc1ccc(Cl)cc1)C(=O)N[C@H](Cc1cccnc1)C(=O)N[C@@H](CO)C(=O)N[C@@H](Cc1ccc(NC(=O)[C@@H]2CC(=O)NC(=O)N2)cc1)C(=O)N[C@H](Cc1ccc(NC(N)=O)cc1)C(=O)N[C@@H](CS)C(=O)N[C@@H](CCCCNC(C)C)C(=O)N1CCC[C@H]1C(=O)N[C@H](C)C(N)=O |
| 1.98 nM |  | CC(=O)N[C@H](Cc1ccc2ccccc2c1)C(=O)N[C@H](Cc1ccc(Cl)cc1)C(=O)N[C@H](Cc1cccnc1)C(=O)N[C@@H](CO)C(=O)N[C@@H](Cc1ccc(NC(=O)[C@@H]2CC(=O)NC(=O)N2)cc1)C(=O)N[C@H](Cc1ccc(NC(N)=O)cc1)C(=O)N[C@@H](CC(C)C)C(=O)N[C@@H](CNC(=O)CCNC(C)C)C(=O)N1CCC[C@H]1C(=O)N[C@H](C)C(N)=O |
|  | 2.01 nM | CC(=O)N[C@H](Cc1ccc2ccccc2c1)C(=O)N[C@H](Cc1ccc(Cl)cc1)C(=O)N[C@H](Cc1cccnc1)C(=O)N[C@@H](CO)C(=O)N[C@@H](Cc1ccc(NC(=O)[C@@H]2CC(=O)NC(=O)N2)cc1)C(=O)N[C@H](Cc1ccc(NC(N)=O)cc1)C(=O)N[C@@H](CC(C)C)C(=O)N[C@@H](CN[C@H](C(=O)O)C1CCCCC1)C(=O)N1CCC[C@H]1C(=O)N[C@H](C)C(N)=O |
| 1.64 nM |  | CC(=O)N[C@H](Cc1ccc2ccccc2c1)C(=O)N[C@H](Cc1ccc(Cl)cc1)C(=O)N[C@H](Cc1cccnc1)C(=O)N[C@@H](CO)C(=O)N[C@@H](Cc1ccc(NC(=O)[C@@H]2CC(=O)NC(=O)N2)cc1)C(=O)N[C@H](Cc1ccc(NC(N)=O)cc1)C(=O)N[C@@H](CC(C)C)C(=O)N[C@@H](CCCCNC(C)C)C(=O)N1CCC[C@H]1C(=O)N[C@H](C)C(N)=O [DEGARELIX] (Ac-[d2Nal][dPhe(4-Cl)][d3Pal]S[Phe(4-NH2)](Dihydroorotyl(S))[dPhe(4-NHCONH2)]L[Lys(iPr)]P[dA]-NH2) |
| 1.38 nM |  | CC(=O)N[C@H](Cc1ccc2ccccc2c1)C(=O)N[C@H](Cc1ccc(Cl)cc1)C(=O)N[C@H](Cc1cccnc1)C(=O)N[C@@H](CO)C(=O)N[C@@H](Cc1ccc(NC(=O)[C@@H]2CC(=O)NC(=O)N2)cc1)C(=O)N[C@H](Cc1ccc(NC(N)=O)cc1)C(=O)N[C@@H](CC(C)C)C(=O)N[C@@H](CCCNC(=O)CNC(C)C)C(=O)N1CCC[C@H]1C(=O)N[C@H](C)C(N)=O |
| 25.8 nM |  | CNC(=O)C[C@H](NC(=O)[C@@H](Cc1ccc(NC(N)=O)cc1)NC(=O)[C@H](Cc1ccc(NC(=O)[C@@H]2CC(=O)NC(=O)N2)cc1)NC(=O)[C@H](CO)NC(=O)[C@@H](Cc1cccnc1)NC(=O)[C@@H](Cc1ccc(Cl)cc1)NC(=O)[C@@H](Cc1ccc2ccccc2c1)NC(C)=O)C(=O)N[C@@H](CCCCNC(C)C)C(=O)N1CCC[C@H]1C(=O)N[C@H](C)C(N)=O |
| 1.4 nM |  | CC(=O)N[C@H](Cc1ccc2ccccc2c1)C(=O)N[C@H](Cc1ccc(Cl)cc1)C(=O)N[C@H](Cc1cccnc1)C(=O)N[C@@H](CO)C(=O)N[C@@H](Cc1ccc(Nc2n[nH]c(N)n2)cc1)C(=O)N[C@H](Cc1ccc(Nc2n[nH]c(N)n2)cc1)C(=O)N[C@@H](CC(C)C)C(=O)N[C@@H](CCCCNC(C)C)C(=O)N1CCC[C@H]1C(=O)N[C@H](C)C(N)=O [PRAZARELIX ACETATE] (Ac-[d2Nal][dPhe(4-Cl)][d3Pal]S[Phe(4-NH(5-NH2triazol-3-yl))][X1]L[Lys(iPr)]P[dA]-NH2) |
|  | 5.31 nM | CC(=O)N[C@H](Cc1ccc2ccccc2c1)C(=O)N[C@H](Cc1ccc(Cl)cc1)C(=O)N[C@H](CN(Cc1ccccn1)Cc1ccccn1)C(=O)N[C@@H](CO)C(=O)N[C@@H](Cc1ccc(NC(=O)[C@@H]2CC(=O)NC(=O)N2)cc1)C(=O)N[C@H](Cc1ccc(NC(N)=O)cc1)C(=O)N[C@@H](CC(C)C)C(=O)N[C@@H](CCCCNC(C)C)C(=O)N1CCC[C@H]1C(=O)N[C@H](C)C(N)=O |
